Screens: PubChem BioAssay, Broad Institute
Only a selection was taken, and hits are over-represented in it overall.
DYRK1A inh: rat Dyrk1A kinase inhibitors, primary screen, biochemical, single point, plate reader; Dual specificity tyrosine-phosphorylation-regulated kinase 1A (Rattus norvegicus), Q63470; ADP-Glo luminescence, NFATc1 peptide; actives 0.43% (n = 310,000); AID 504441, 2011; inhibition, % at 12.5 µM; in the data active means inhibition above about 50%;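 further: plate controls were vehicle with enzyme for no effect and no enzyme for full effect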
GSK3A inh: blockers of GSK3A enzyme activity – biochemical, luminescence, cell-free homogeneous, HTS, primary screen. Glycogen synthase kinase-3 alpha (Homo sapiens), P49840. GSK-3 alpha kinase, ADP-Glo luminescence, 60 min. inhibition, % at 10 µM. actives 0.1% (n = 320,000). AID 2650, 2010;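 active means more than half of replicates show inhibition above 20%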;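 further: GST-tagged GSK-3 alpha with peptide substrate and 25 µM ATP; 0% = DMSO neutral wells and 100% = GW8510 positive control wells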
GSK3beta inhib: human GSK3beta kinase inhibitors, primary screen, biochemical, cell-free homogeneous, HTS | Glycogen synthase kinase-3 beta (Homo sapiens), P49841 | GST-GSK3beta kinase, ADP-Glo luminescence, 60 min; hits give low values | activity score (negative = inhibition), % at 10 µM | actives 0.038% (n = 300,000) | AID 2097, 2009;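 active means more than half of replicate wells score below -50%, meaning over 50% inhibition versus plate controls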;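 further: 0% = median DMSO wells and -100% = median GW8510 positive control wells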
Target sequence (P49841 whole entry, looked up): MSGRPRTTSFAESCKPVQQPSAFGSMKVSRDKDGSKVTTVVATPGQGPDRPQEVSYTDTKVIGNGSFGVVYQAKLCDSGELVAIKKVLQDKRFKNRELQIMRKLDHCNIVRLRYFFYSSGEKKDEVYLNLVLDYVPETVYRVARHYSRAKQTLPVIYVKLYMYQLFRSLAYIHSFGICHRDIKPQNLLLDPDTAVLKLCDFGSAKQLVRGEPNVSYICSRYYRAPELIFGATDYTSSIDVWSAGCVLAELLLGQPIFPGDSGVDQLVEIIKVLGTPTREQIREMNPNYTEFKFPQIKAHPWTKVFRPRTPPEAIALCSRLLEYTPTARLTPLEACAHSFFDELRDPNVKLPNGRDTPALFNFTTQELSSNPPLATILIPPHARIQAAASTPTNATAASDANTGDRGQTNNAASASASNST
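test system = GST-tagged human GSK3beta kinase, cell-free | reagent = 25 µM ATP with peptide substrate | dosing = one dose of 10 µM per compound | schedule = 60 min reaction, RT | detection = luminescent ADP-Glo measurement of ADP formed | control set = DMSO neutral wells and GW8510 at 20 µM as positive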
STK33 inh: inhibitors of purified STK33 kinase, primary screen, biochemical, ADP-Glo luminescence, homogeneous, cell-free; Serine/threonine-protein kinase 33 (Homo sapiens), Q9BYT3; MBP phosphorylation; actives 0.073% (n = 320,000); inhibition, % at 10 µM;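 active means inhibition at or above 25%, using the most active replicate where run in duplicate; inactive means inhibition below 25%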
CDK5 p35 inh: inhibitors of human CDK5/p35 kinase, primary screen, biochemical, single concentration | Cyclin-dependent kinase 5 (Homo sapiens) + Cyclin-dependent kinase 5 activator 1 (Homo … | Recombinant CDK5/p35, ADP-Glo luminescence, 60 min | inhibition, % at 10 µM | actives 0.01% (n = 330,000) | AID 488839, 2010;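 active means highest replicate inhibition of at least 50% and at least 75% of replicates reaching 50%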;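 further: plate controls were DMSO neutral control for no effect and GW8510 at 10 µM for full effect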
Dyrk1A artifact: ADP-Glo luciferase interference without Dyrk1A, dose response, artefact control for Dyrk1A inhibitor project, biochemical, luminescence, cherry-pick, set 02. 1,300 tested, under 10 active. shares compounds with DYRK1A inh. AC50, µM (doses to about 12 µM), for inactives: top-dose activity change, negative = inhibition. ADP-Glo luciferase artifact assay, no Dyrk1A;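 active means fitted half-maximal dose AC50 no more than ten times the top valid tested dose, with luminescence dropping as dose rises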
* = called active by the depositor; / = not tested or not shown; + = active, no number.

SMILES	DYRK1A inh	GSK3A inh	GSK3beta inhib	STK33 inh	CDK5 p35 inh	Dyrk1A artifact
Cn1ncnc2c(=O)n(C)c(=O)nc1-2	68*	23	-29	-2	0	/
COc1ccc(-c2ccc3n2Cc2cnnn2-c2ccccc2-3)cc1	/	/	/	/	2	/
COC(=O)C1=C(c2ccc(F)cc2OCc2ccccc2)C[C@@H]2CC[C@H]1N2C(=O)NCc1ccccc1	52*	-1	/	1	0	6%
CCC1CN1P(=O)(N1CCCC1)N1CC1CC (configuration not stated)	-4	/	/	/	-1	/
O=C1Nc2ccccc2/C1=C/c1cnc[nH]1	40	79*	-23	37*	102*	/
CCc1cc2c(s1)NC(=O)CN=C2c1cccs1	0	76*	0	0	-1	/
CCc1nccc2c1[nH]c1ccccc12	59*	2	-3	1	3	6%
COc1cc2c(cc1O)C[C@H]1c3c(cc(O)c(OC)c3-2)CCN1C	71*	14	/	3	4	9%
O=C1Nc2ccccc2/C1=C/c1nc2ccccc2c(=O)n1-c1ccc(O)cc1	-1	1	1	0	-2	/
Cc1ccc(CN2CCC3CCC(C3)C2)c(O)c1 (configuration not stated)	/	/	/	/	0	/
CC1=C(O)C(=O)C=C2C1=CC=C1C2(C)CCC2(C)C3CC(C)(C(=O)O)CCC3(C)CCC12C (configuration not stated)	3	/	/	/	17	/
CN(C(=O)Oc1cccc2ccccc12)C1C=CCC1 (configuration not stated)	3	/	/	/	1	/
CN1CCc2cc3c(c4c2C1Cc1ccccc1-4)OCO3 (configuration not stated)	67*	5	-18	2	3	9%
CC1(C)C(=O)CCC2C1=CCC1C2CCC2(C)C(O)CCC12 (configuration not stated)	/	/	/	/	-2	/
C#C[C@]1(O)CCC2C3C(=O)C=C4C(Cl)=CCC[C@]4(C)C3CC[C@@]21C (some centres not stated)	0	/	/	/	0	/
COc1ccc2c(c1)/C(=C/c1cnc[nH]1)C(=O)N2	83*	81*	-89*	58*	+	15%
CCN(CC)C(=O)c1ccc(NC(=O)Nc2ccccc2F)cc1	40	29	-34	28*	38	/
c1ccc2c(c1)[nH]c1cnccc12	69*	0	-1	4	2	8%
NC(=O)CSc1nnc([C@@H](N)Cc2c[nH]c3ccccc23)o1	-6	52*	-4	0	1	/
N/C(=N\N=C/c1ccc(-c2ccc(O)c(C(=O)O)c2)o1)N[N+](=O)[O-]	83*	6	3	7	-4	5%
ClCCN(CCCl)c1ccc(-n2cnc3c(Cl)ncnc32)cc1	/	/	/	/	-1	/
Cc1[nH]c2ccccc2c1/C=N/O	34	0	2	0	2	/
Cc1cccc(-n2c(O)c(/C=C3/C(c4ccccc4)=Nc4ccccc43)c(=O)[nH]c2=O)c1	60*	3	1	1	0	10%
N#C/C(=C\c1ccc(O)cc1)C(=O)O	76*	/	/	/	0	12%
OC[C@H]1O[C@@H](n2cnc3cc(Cl)c(Cl)cc32)[C@H](O)[C@@H]1O	74*	3	/	5	/	12%
SMILES	DYRK1A inh	GSK3A inh	GSK3beta inhib	STK33 inh	CDK5 p35 inh	Dyrk1A artifact
ClCCN1CCN(c2ccnc3cc(Cl)ccc23)CC1	5	86*	-5	2	3	/
CCCCn1c(O)c(C(CC)=NCCCn2ccnc2)c(=O)[nH]c1=O	/	43	-20	0	/	/
Nc1ccc(-c2ccc(N)cc2)cc1	6	/	/	/	-1	/
CCCCn1c(O)c(C=NCCCn2ccnc2)c(=O)[nH]c1=O	-6	68*	0	0	0	/
COc1ccc2[nH]c3c(c2c1)CCNC3C (configuration not stated)	-2	-2	-6	0	-1	/
N#CC1c2ccccc2-n2nncc2CN1C(=O)CCc1ccccc1 (configuration not stated)	/	/	/	/	-5	/
CCOC(=O)CC(SP1(=S)OCC2(CC=CCC2)CO1)C(=O)OCC (configuration not stated)	0	/	/	/	-3	/
Cc1nccc2c1[nH]c1ccccc12	76*	1	-3	1	2	8%
CCCCn1c(O)c(C(C)=NCCCn2ccnc2)c(=O)[nH]c1=O	1	54*	-3	1	0	/
CCN(CC)C(=O)c1ccc(NC(=O)CCCSc2ccccc2)cc1	-2	-5	0	-1	-1	/
CN1CCc2cc(O)cc3c2[C@H]1Cc1ccc(O)c(O)c1-3	14	17	-9	5	1	/
O=C1CN=C(c2ccccc2)c2ccccc2N1	1	9	-1	0	4	/
COc1cc2ccc(=O)oc2c2ccoc12	59*	1	-1	-1	2	7%
CN1CCc2nc3sc(C#N)c(N)c3c(-c3cccs3)c2C1	51*	95*	-6	4	1	6%
O=c1c2ccccc2[nH]c(=S)n1-c1cccnc1	/	-3	-1	0	/	/
COc1ccc2c3c([nH]c2c1)C(C)NCC3 (configuration not stated)	74*	1	2	0	2	9%
COc1ccc2nc3c(C)n(C)ccc-3c2c1	/	/	/	/	1	/
O=C(c1ccccc1)C(Cc1ccccc1)N1CCOCC1 (configuration not stated)	1	/	/	/	-1	/
CC(=O)OCC12CC(OC(=O)CC(C)C)C(C)=CC1OC1C(O)C(OC(C)=O)C2(C)C12CO2 (configuration not stated)	-3	/	/	/	1	/
Oc1cc(O)cc(/C=C/c2ccc(O)cc2O)c1	/	22	/	54*	3	/
COC(=O)C1=C(c2ccc(Cl)c(C(F)(F)F)c2)C[C@@H]2CC[C@H]1N2C(=O)NCCOc1ccc(OC)cc1	57*	-2	/	-2	0	10%
COc1cc2occc2c2oc(=O)ccc12	20	1	1	0	-2	/
Cc1ccccc1-n1c(O)c(/C=C2/C(c3ccccc3)=Nc3ccccc32)c(=O)[nH]c1=O	2	-7	-1	0	-1	/
